From ChEMBL document CHEMBL1149897, “Acylated triterpenoid saponins from Schima noronhae and their cell growth inhibitory activity” (J Nat Prod, 2008)
Calls of active or inactive are those of the source. The rule behind the calls is not given here.

Tests used:
Type in all cases: functional, cell-based
HT-29 = experiment: Cytotoxicity against human HT29 cells after 24 hrs by fluorometric microculture assay; settings: HT-29, 24 h
HCT-116 = experiment: Cytotoxicity against human HCT116 cells after 24 hrs by fluorometric microculture assay; settings: HCT-116, 24 h
HeLa = experiment: Cytotoxicity against human HeLa cells after 24 hrs by fluorometric microculture assay
Procedure, shortened: (§1)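 DLD1 grown in RPMI 1640 with 10% FBS; HeLa in IMDM with 5% FBS; both at 37 °C, 5% CO2. Cells (6 × 10^3 per well) exposed to a range of compound concentrations for 24 h at 37 °C. Medium then removed and viability read by FMCA on a fluorescence plate reader as percent of control-well fluorescence. IC50 derived; triplicate experiments.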

DLD-1 = experiment: Cytotoxicity against human DLD1 cells after 24 hrs by fluorometric microculture assay; procedure, shortened: as §1

SMILES | IC50 (HT-29) [µg/mL] | IC50 (HCT-116) [µg/mL] | IC50 (HeLa) [µM] | Activity (DLD-1)
C/C=C(/C)C(=O)O[C@H]1[C@H](O)C(C)(C)C[C@H]2C3=CC[C@@H]4[C@@]5(C)CC[C@H](O[C@@H]6O[C@H](C(=O)O)[C@@H](O)[C@H](O)[C@H]6O[C@@H]6O[C@@H](C)[C@H](O)[C@@H](O)[C@H]6O)C(C)(C)[C@@H]5CC[C@@]4(C)[C@]3(C)[C@@H](O)[C@@H](O)[C@]21COC(C)=O | > 40 | > 40 | – | –
C/C=C(/C)C(=O)O[C@H]1CC(C)(C)C[C@H]2C3=CC[C@@H]4[C@@]5(C)CC[C@H](O[C@@H]6O[C@H](C(=O)O)[C@@H](O)[C@H](O[C@@H]7O[C@H](CO)[C@H](O[C@@H]8O[C@@H](C)[C@H](O)[C@@H](O)[C@H]8O)[C@H](O)[C@H]7O)[C@H]6O[C@@H]6O[C@H](CO)[C@@H](O)[C@H](O)[C@H]6O)C(C)(C)[C@@H]5CC[C@@]4(C)[C@]3(C)CC[C@@]12CO | – | – | 3.8 | Active
C/C=C(/C)C(=O)O[C@H]1[C@H](O)C(C)(C)C[C@H]2C3=CC[C@@H]4[C@@]5(C)CC[C@H](O[C@@H]6O[C@H](C(=O)O)[C@@H](O)[C@H](O)[C@H]6O[C@@H]6O[C@@H](C)[C@H](O)[C@@H](O)[C@H]6O)C(C)(C)[C@@H]5CC[C@@]4(C)[C@]3(C)[C@@H](O)[C@@H](O)[C@]21CO | > 40 | > 40 | – | –
C/C=C(/C)C(=O)O[C@H]1[C@H](OC(C)=O)C(C)(C)C[C@H]2C3=CC[C@@H]4[C@@]5(C)CC[C@H](O[C@@H]6O[C@H](C(=O)O)[C@@H](O)[C@H](O)[C@H]6O[C@@H]6O[C@@H](C)[C@H](O)[C@@H](O)[C@H]6O)C(C)(C)[C@@H]5CC[C@@]4(C)[C@]3(C)[C@@H](O)[C@@H](O)[C@]21CO | > 40 | > 40 | – | –
C/C=C(/C)C(=O)O[C@H]1CC(C)(C)C[C@H]2C3=CC[C@@H]4[C@@]5(C)CC[C@H](O[C@@H]6O[C@H](C(=O)O)[C@@H](O)[C@H](O[C@@H]7O[C@H](CO)[C@H](O[C@@H]8O[C@@H](C)[C@H](O)[C@@H](O)[C@H]8O)[C@H](O)[C@H]7O)[C@H]6O[C@@H]6O[C@H](CO)[C@@H](O)[C@H](O)[C@H]6O)C(C)(C)[C@@H]5CC[C@@]4(C)[C@]3(C)[C@@H](O)[C@@H](O)[C@@]12CO | – | – | 5.5 | Active
